Source: ChEMBL document CHEMBL6134784, “Furoxan-piplartine hybrids as effective NO donors and ROS inducers in PC3 cancer cells: design, synthesis, and biological evaluation” (RSC Med Chem, 2024)
Activity calls are given as the source filed them. No cut-off for these calls is given here.

How the values were obtained:
OVCAR-3 = test: Cytotoxicity against human OVCAR-3 cells assessed as reduction in cell viability measured after 48 hrs by CCK-8 assay; assay type: functional, cell-based; conditions: OVCAR-3, 48 h
Summary of the method: (§1)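 CCK-8 viability: cells grown in RPMI-1640 with 10% FBS, 1×10^4 per well, attached 24 h, then medium replaced with fresh medium containing a range of compound concentrations for 48 h at 37 °C, 5% CO2. CCK-8 added 3 h, absorbance 450 nm; vehicle control set as 100%. IC50 by nonlinear regression, mean ± SD, at least two experiments in triplicate.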

[1] = Selectivity index, ratio of IC50 for cytotoxicity against human PNT2 cells to IC50 for cytotoxicity against human PC-3 cells; assay type: toxicity, cell-based; conditions: PNT2 cells versus PC-3 cells, read-out: Ratio IC50
Summary of the method: (§2)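 CCK-8 was added for 3 h and A450 read, with vehicle set as 100% viability. IC50 was fitted by nonlinear regression from ≥2 experiments in triplicate. SI = normal-cell IC50 divided by the matched cancer-cell IC50.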

MCF7 = test: Cytotoxicity against human MCF7 cells assessed as reduction in cell viability measured after 48 hrs by CCK-8 assay; assay type: functional, cell-based; conditions: MCF7, 48 h; summary of the method: as §1
PC-3 [2] = test: Cytotoxicity against human PC-3 cells assessed as reduction in cell viability measured after 48 hrs by CCK-8 assay; assay type: functional, cell-based; conditions: PC-3, 48 h; summary of the method: as §1
[3] = Cytotoxicity against human PNT2 cells assessed as reduction in cell viability measured after 48 hrs by CCK-8 assay; assay type: toxicity, cell-based; summary of the method: as §1
PC-3 [4] = test: Induction of nitric oxide production in human PC-3 cells assessed as nitrite level at 100 uM measured after 12 to 48 hrs by Griess assay; assay type: functional; conditions: time 12-48 hrs
Summary of the method: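 PC3 cells were seeded at 1×10^4 per well and grown 24 h, then moved to serum-free RPMI with 100 μM compound for 12, 24 or 48 h at 37 °C. Supernatant was mixed with 1% sulfanilamide in 2.5% H3PO4 (10 min, dark), then 0.1% NED (10 min, 37 °C), and A540 was read. Nitrite was calculated from a NaNO2 curve (0–100 μM). Controls were DMSO and SNP 100 μM. Data from ≥3 independent experiments in triplicate, mean ± SD.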

[5] = Cytotoxicity against human MCF-10A cells assessed as reduction in cell viability measured after 48 hrs by CCK-8 assay; assay type: toxicity, cell-based; summary of the method: as §1
[6] = Selectivity index, ratio of IC50 for cytotoxicity against human MCF-10A cells to IC50 for cytotoxicity against human MCF7 cells; assay type: toxicity, cell-based; conditions: MCF-10A cells versus MCF7 cells, read-out: Ratio IC50; summary of the method: as §2
PC-3 [7] = test: Cytotoxicity against human PC-3 cells assessed as reduction in cell viability at 0.05 uM measured after 24 hrs by SRB assay; assay type: functional, cell-based
Summary of the method: (§3)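 SRB assay: PC3 seeded 1×10^4 per well, after 24 h exposed 24 h at 37 °C, 5% CO2 with or without 1 mM N-acetyl-L-cysteine; vehicle 0.1% DMSO. Fixed with 15% TCA at 4 °C for 1 h, dried, stained 0.4% sulforhodamine B, dye solubilized in 10 mM Tris, absorbance 540 nm; ANOVA/Tukey.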

PC-3 [8] = test: Cytotoxicity against human PC-3 cells assessed as reduction in cell viability at 0.05 uM measured after 24 hrs in presence of antioxidant N-acetyl-L-cysteine by SRB assay; assay type: functional, cell-based; summary of the method: as §3
PC-3 [9] = test: Cytotoxicity against human PC-3 cells assessed as reduction in cell viability at 0.24 uM measured after 24 hrs in presence of antioxidant N-acetyl-L-cysteine by SRB assay; assay type: functional, cell-based; summary of the method: as §3
PC-3 [10] = test: Cytotoxicity against human PC-3 cells assessed as reduction in cell viability at 0.24 uM measured after 24 hrs by SRB assay; assay type: functional, cell-based; summary of the method: as §3

**Q.** Which IC50 (OVCAR-3) does the source give for `COc1cc(/C=C/C(=O)N2CCC=CC2=O)cc(OC)c1OCCCCCCOc1no[n+]([O-])c1S(=O)(=O)c1ccccc1` here?
**A.** Its IC50 is 0.3 µM.

**Q.** And the selectivity ratio [1]?
**A.** Its selectivity ratio is 26.2.

**Q.** And the IC50 (MCF7)?
**A.** The IC50 was 1.1 µM.

**Q.** What about the IC50 (PC-3 [2]) of the same molecule?
**A.** The IC50 was 0.13 µM.

**Q.** What about the IC50 at 48 h [3] of the same molecule?
**A.** The IC50 at 48 h was 3.3 µM.

**Q.** What about the Activity (PC-3 [4]) of the same molecule?
**A.** The Activity was 23.5 µM.

**Q.** And the IC50 at 48 h [5]?
**A.** The IC50 at 48 h was 3.6 µM.

**Q.** And the selectivity ratio [6]?
**A.** Its selectivity ratio is 3.1.

**Q.** Which IC50 (OVCAR-3) does the source give for `COc1cc(/C=C/C(=O)N2CCC=CC2=O)cc(OC)c1OC` [PIPLARTINE] here?
**A.** The IC50 was 3.5 µM.

**Q.** What about the selectivity ratio [1] of the same molecule?
**A.** The selectivity ratio was 1.5.

**Q.** And the IC50 (MCF7)?
**A.** The IC50 was 5.4 µM.

**Q.** And the IC50 (PC-3 [2])?
**A.** Its IC50 is 5.6 µM.

**Q.** What about the IC50 at 48 h [3] of the same molecule?
**A.** Its IC50 at 48 h is 8.5 µM.

**Q.** And the IC50 at 48 h [5]?
**A.** The IC50 at 48 h was 5.3 µM.

**Q.** What about the selectivity ratio [6] of the same molecule?
**A.** Its selectivity ratio is 1.

**Q.** With `O=S(=O)(c1ccccc1)c1c(OCCCCCCCCCCCCO)no[n+]1[O-]` as the molecule, how does the IC50 (OVCAR-3) read?
**A.** Its IC50 is 0.04 µM.

**Q.** What about the selectivity ratio [1] of the same molecule?
**A.** The selectivity ratio was 137.

**Q.** And the IC50 (MCF7)?
**A.** Its IC50 is 4.3 µM.

**Q.** What about the IC50 (PC-3 [2]) of the same molecule?
**A.** Its IC50 is 0.13 µM.

**Q.** What about the IC50 at 48 h [3] of the same molecule?
**A.** The IC50 at 48 h was 17.6 µM.

**Q.** What about the Activity (PC-3 [7]) of the same molecule?
**A.** The Activity was “Active”.

**Q.** What about the Activity (PC-3 [4]) of the same molecule?
**A.** Its Activity is 3.2 µM.

**Q.** And the Activity (PC-3 [8])?
**A.** Its Activity is “inactive”.

**Q.** What about the IC50 at 48 h [5] of the same molecule?
**A.** Its IC50 at 48 h is 14.8 µM.

**Q.** What about the selectivity ratio [6] of the same molecule?
**A.** Its selectivity ratio is 3.4.

**Q.** For `O=S(=O)(c1ccccc1)c1c(OCCCO)no[n+]1[O-]`, which IC50 (OVCAR-3) is on record?
**A.** The IC50 was 3.3 µM.

**Q.** And the selectivity ratio [1]?
**A.** The selectivity ratio was 0.3.

**Q.** What about the IC50 (MCF7) of the same molecule?
**A.** The IC50 was 2.1 µM.

**Q.** And the Activity (PC-3 [9])?
**A.** The Activity was “inactive”.

**Q.** And the IC50 (PC-3 [2])?
**A.** The IC50 was 7.2 µM.

**Q.** And the IC50 at 48 h [3]?
**A.** Its IC50 at 48 h is 1.9 µM.

**Q.** And the Activity (PC-3 [4])?
**A.** The Activity was 3.2 µM.

**Q.** What about the Activity (PC-3 [10]) of the same molecule?
**A.** Its Activity is “Active”.

**Q.** And the IC50 at 48 h [5]?
**A.** Its IC50 at 48 h is 1.8 µM.

**Q.** What about the selectivity ratio [6] of the same molecule?
**A.** Its selectivity ratio is 0.9.

**Q.** Which IC50 (OVCAR-3) does the source give for `O=S(=O)(c1ccccc1)c1c(OCCCCCCO)no[n+]1[O-]` here?
**A.** Its IC50 is 2.2 µM.

**Q.** And the selectivity ratio [1]?
**A.** Its selectivity ratio is 3.4.

**Q.** What about the IC50 (MCF7) of the same molecule?
**A.** The IC50 was 2 µM.

**Q.** And the IC50 (PC-3 [2])?
**A.** The IC50 was 3.8 µM.

**Q.** What about the IC50 at 48 h [3] of the same molecule?
**A.** The IC50 at 48 h was 12.9 µM.

**Q.** What about the Activity (PC-3 [4]) of the same molecule?
**A.** Its Activity is 3.2 µM.

**Q.** What about the IC50 at 48 h [5] of the same molecule?
**A.** The IC50 at 48 h was 1.7 µM.

**Q.** What about the selectivity ratio [6] of the same molecule?
**A.** The selectivity ratio was 0.9.
